# Screening data: PubChem BioAssay, several laboratories
# NPY2 pot ag = human NPY-Y2 potentiation or agonism, primary screen; activation, % at 3.6 µM; actives 0.45% (n = 220,000); AID 1359; P49146; cells expressing NPY-Y2, potentiator/agonist read-out; in the data active = activation above about 27%;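 note: cells stimulated with NPY near EC25 plus isoproterenol at EC100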
# Target sequence (P49146 whole entry, looked up): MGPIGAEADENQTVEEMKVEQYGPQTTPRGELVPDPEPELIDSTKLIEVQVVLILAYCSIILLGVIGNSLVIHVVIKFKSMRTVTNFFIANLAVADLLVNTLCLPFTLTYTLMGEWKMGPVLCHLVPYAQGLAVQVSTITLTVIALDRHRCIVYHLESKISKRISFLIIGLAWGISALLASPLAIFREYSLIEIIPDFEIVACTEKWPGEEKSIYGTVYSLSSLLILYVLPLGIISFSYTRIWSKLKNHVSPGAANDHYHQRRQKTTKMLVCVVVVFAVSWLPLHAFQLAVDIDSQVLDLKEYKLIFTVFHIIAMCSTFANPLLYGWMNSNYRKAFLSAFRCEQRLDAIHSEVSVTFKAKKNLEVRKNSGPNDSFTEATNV
# PGE2 EP2 inh = EP2 receptor (human) inhibition; P43116; C6 glioma cells expressing human EP2, cAMP TR-FRET; cells stimulated with saturating PGE2; inhibition, % at 25 µM; actives 0.52% (n = 260,000); AID 1422;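 active = percent inhibition above 40 after rounding to a whole number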;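 note: rat C6 glioma host cells with rolipram phosphodiesterase inhibitor present; the protocol text gives 20 µM as final concentration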
# EP2 mod = EP2 receptor (human) modulation; actives 0.83% (n = 260,000); EP2-expressing cells, cAMP HTRF FRET, PGE2 co-stimulation; P43116; induction, % at 25 µM;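 active = compounds whose cAMP rise, as percent of the full-agonist control response, exceeds 60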;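 note: rat C6 glioma line stably carrying human EP2 under a CMV promoter; the protocol text gives 20 µM as final concentration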
# NPY-Y2 antag = antagonists of human neuropeptide Y receptor Y2; P49146; NPY-Y2 expressing cells, antagonist mode; inhibition, % at 2.7 µM; actives 0.99% (n = 140,000); in the data active = inhibition above about 17%
# NPY1 pot ag = potentiators or agonists of human neuropeptide Y receptor Y1. P25929. NPY-Y1 expressing cells, potentiator/agonist activation. activation, % at 3.6 µM. actives 0.37% (n = 220,000). AID 1304; in the data active = activation above about 33%, passing the limit was not always enough;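 note: cells stimulated with NPY at EC10 then isoproterenol at EC100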
# NPY Y1 blocker = blocks the human neuropeptide Y Y1 receptor. inhibition, % at 3.6 µM. AID 1040. actives 1% (n = 200,000). P25929. HEK293-CNG Y1 cells, membrane potential fluorescence; NPY at EC95, then isoproterenol;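 active = inhibition above the campaign mean inhibition of all tested compounds plus 3 SD, cut at about 20% in these data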
#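 Test system – HEK293 Y1/CNG channel cell line · Also added – NPY agonist 25 nM, then isoproterenol 1 µM plus Ro 20-1724 25 µM · Compound dosing – one concentration, 3.6 µM, in 0.4% DMSO · Schedule – compound incubation 1 h at room temperature, readout 45 min post-stimulation · Technique – fluorescence, membrane potential probe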
# A number is an active result; i = inactive; nt = no result shown. Shown are actives, neighbours in structure and some others; about 2.8% of the full set was active somewhere.
SMILES,NPY2 pot ag,PGE2 EP2 inh,EP2 mod,NPY-Y2 antag,NPY1 pot ag,NPY Y1 blocker
CN(C)S(=O)(=O)c1ccc(Nc2ccc(O)c3c2C(=O)c2c([N+](=O)[O-])ccc(O)c2C3=O)cc1,nt,59,i,nt,nt,nt
CC(=O)CSc1nc(N)c(C#N)c(-c2cccs2)c1C#N,i,i,i,i,i,i
O=C(NCc1cccs1)C1CCCN1C(=O)Nc1ccccc1 (centres undefined),102,i,i,i,111,i
CC(C)C(=O)N1CCN(c2ccc(NC(=O)COc3ccccc3[N+](=O)[O-])cc2)CC1,i,44,i,nt,i,i
N=c1c2c(-c3ccccc3)c(-c3ccccc3)oc2ncn1CCCN1CCOCC1,i,i,i,27,i,21
CCCSc1nc2sc3c(c2c(=O)n1C)CCCC3,nt,i,65,nt,nt,nt
COc1ccc(/C=N/NC(=O)C(Cc2c[nH]c3ccccc23)NC(=O)OCC(C)C)cc1[N+](=O)[O-] (centres undefined),i,nt,i,33,i,35
COc1ccc(NC(=O)CC2C(=O)N(c3ccc(Cl)cc3)C(=S)N2CCc2ccncc2)cc1 (centres undefined),i,i,i,i,i,i
COCCCN1C(=O)C(=O)/C(=C(\O)c2ccc(Cl)cc2)C1c1cccc2ccccc12 (centres undefined),nt,i,i,nt,nt,nt
COc1ccc2[nH]cc(C(=O)CNc3nc(C)cs3)c2c1,39,i,i,i,48,i
CCOC(=O)c1sc(NC(=O)CN2C(=O)NC3(CCCCCCC3)C2=O)c(C(=O)OCC)c1C,102,i,i,nt,68,nt
COc1ccc(C(=O)Nc2sc3c(c2C#N)CCCC3)cc1Cl,nt,i,i,nt,nt,nt
Cc1ccc(Nc2c(-c3ccccc3O)nc3ncccn23)cc1,i,i,i,nt,i,nt
CCc1ccc2[nH]c(=O)c(CN(CCN3CCOCC3)C(=O)Nc3ccccc3OC)cc2c1,nt,i,i,nt,nt,nt
Cn1ccnc1C1(O)CCN(C(=O)c2cccc(F)c2)CC1,nt,nt,i,nt,nt,nt
CCc1cc2ccc(OC)cc2nc1SCC(=O)Nc1c(C)cccc1C,nt,i,64,nt,nt,nt
CCOc1ccccc1N(CC(=O)NC1CCCC1)C(=O)CCC(=O)Nc1nccs1,nt,i,i,nt,nt,nt
COc1ccc(NC(=O)C2=C(C)NC(=O)NC2c2ccc(C(C)C)cc2)c(OC)c1 (centres undefined),nt,i,i,nt,nt,nt
Cc1noc(C)c1S(=O)(=O)N(CCc1ccccc1)Cc1ccccc1,i,i,i,20,i,24
COC(=O)c1sc(NC(=O)c2ccc(Cn3cc(Cl)cn3)o2)c(C#N)c1C,36,i,i,i,60,i
CCc1ccc2[nH]c(=O)c(C(c3nnnn3C(C)(C)C)N(Cc3ccco3)CC3CCCO3)cc2c1 (centres undefined),nt,i,66,nt,nt,nt
CC(=O)Nc1ccc(S(=O)(=O)Nc2nc3ccccc3nc2-n2ccc(=NC(=O)c3ccccc3)cc2)cc1,i,i,i,nt,i,nt
COc1ccc2c(c1)C(=O)[C@H](O)[C@@H](c1ccc(OC)c(Br)c1)O2,i,i,i,i,i,i
CCN(CC)c1ccc(C2=NNC(=O)CC2C)cc1[N+](=O)[O-] (centres undefined),i,i,i,71,i,64
CCCSC1=C(C#N)C2(CCCCC2)C(C#N)=C(N)N1,32,i,i,nt,53,i
SMILES,NPY2 pot ag,PGE2 EP2 inh,EP2 mod,NPY-Y2 antag,NPY1 pot ag,NPY Y1 blocker
C/C(=N\NC(=O)c1ccc(C)cc1C)c1ccc2c(c1)Nc1ccccc1S2,i,43,i,i,i,i
O=C1NC2(CCN(Cc3ccccc3F)CC2)Oc2ccccc21,nt,i,i,nt,nt,nt
COc1ccccc1-c1coc2cc(O)ccc2c1=O,nt,i,i,nt,nt,nt
CCOc1ccc2nc(NS(=O)(=O)Cc3ccccc3)sc2c1,i,i,i,20,i,23
CCc1cc2ccc(OC)cc2nc1SCC(=O)NNC(=O)c1ccc(OC)cc1,nt,i,62,nt,nt,nt
O=C(N1CCOCC1)N1CCC[C@H]1Cn1nc(-c2ccc(F)cc2)ccc1=O,nt,nt,i,nt,nt,nt
CCCS(=O)(=O)C(=C(Nc1ccccc1)Nc1ccccc1)S(=O)(=O)CCC,i,i,63,i,i,i
O=C(C1CCC1)N1CCc2cc(S(=O)(=O)NCC3COc4ccccc4O3)ccc21 (centres undefined),i,i,i,20,i,24
Cc1cc(C)c2[nH]c(=O)c(C(c3nnnn3Cc3ccc(F)cc3)N3CCCCCC3)cc2c1 (centres undefined),nt,i,69,nt,nt,nt
Cc1cc(C(=O)NCC(=O)OCC(=O)N(C2CCCCC2)C2CCCCC2)ccc1[N+](=O)[O-],i,i,63,i,i,i
COc1ccc(C)cc1NC(=O)CNc1ccccc1CN(C)C1CCCCC1,i,i,i,nt,i,i
Cc1cc(C(F)(F)F)nc2nc(NC(=O)C3CCCCC3)ccc12,nt,nt,i,nt,nt,nt
Cc1c(C=O)c(C=O)c(C)n1Cc1ccccc1,i,i,i,i,i,i
Cc1ccc2[nH]c(=O)c(CN(Cc3ccccc3Cl)Cc3nnnn3C3CCCC3)cc2c1,nt,i,74,nt,nt,nt
CCOC(=O)c1nn(-c2ccc(Cl)cc2)c2nnc(Cc3ccccc3)c(=O)n12,i,i,i,i,i,i
CC1CC2(CCCCC2)Nc2c1ccc1ccccc21 (centres undefined),i,i,63,i,i,i
Cc1ccccc1OCC(=O)Nc1ccc2c(c1)Cc1ccccc1-2,i,i,i,19,i,32
Cn1c2ccccc2c2cc(C(=O)OCC(=O)N3CC(=O)Nc4ccccc43)sc21,i,53,i,i,i,i
COc1ccc(-c2noc(-c3ccccc3C(=O)Nc3cccc(OC)c3)n2)cc1,i,i,i,24,i,43
O=C(/C(=C/c1ccc(Cl)cc1)c1nc2ccccc2[nH]1)c1cccs1,i,i,i,46,i,23
O=S(=O)(c1ccc(Cl)c(F)c1)N1CCC(n2nnc3cc(F)ccc32)CC1,nt,i,i,nt,nt,nt
Cc1ccc(S(=O)(=O)OC2CCN(C)CC2)cc1,nt,56,i,nt,nt,nt
NS(=O)(=O)c1ccc(N=Nc2cc3ccccc3c(C(=O)O)c2O)cc1,nt,45,i,nt,nt,nt
CSc1nc2ccccc2n1CC(=O)Nc1cc(C(F)(F)F)ccc1N1CCOCC1,i,i,i,23,i,24
CCc1ccccc1Nc1c2c(nc3ncnn13)CCC2,nt,i,i,nt,nt,nt
SMILES,NPY2 pot ag,PGE2 EP2 inh,EP2 mod,NPY-Y2 antag,NPY1 pot ag,NPY Y1 blocker
CCOC(=O)N(NC(=O)C(O)(c1ccccc1)c1ccccc1)c1ccccc1,i,i,i,20,i,46
S=C(Nc1ccc2c(c1)Cc1ccccc1-2)Nc1ccc2c(c1)Cc1ccccc1-2,nt,55,i,nt,nt,nt
O=C(O)c1ccccc1-c1ccccc1C(=O)Nc1ccc2c(c1)Cc1ccccc1-2,nt,i,i,nt,nt,nt
CCOc1ccc(C(=O)Nc2cc(C)on2)cc1OCC,i,i,i,i,i,i
C=CCSc1nc(O)c(CC)c(=O)[nH]1,nt,i,i,nt,nt,nt
CCn1c(CN2CCc3c(nc(C)[nH]c3=O)C2)nc2ccccc21,nt,i,i,nt,nt,nt
